Assay results as given in ChEMBL document CHEMBL5321201, “Investigation of morpholine isosters for the development of a potent, selective and metabolically stable mTOR kinase inhibitor” (Eur J Med Chem, 2023).
pIC50, pKd, pKi: −log10 of the molar value.

Columns and labels:
[1] = Metabolic stability in Sprague-Dawley rat hepatocytes assessed as intrinsic clearance measured per million cells at 5 microM incubated upto 180 mins by LC/MS analysis; type: ADME, cell-based, Hepatocyte; conditions: read-out: CLH
Outline: (§1)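 Cryopreserved hepatocytes from the listed species, in suspension at 200,000 cells/well in Williams Medium E with 2 mM L-glutamine and 25 mM HEPES. Compound final 5 µM in 0.5% DMSO, sampled at 0, 15, 60, 90 and 180 min. ACN precipitation, LC-MS. Hepatocyte-free medium served as negative control and 7-ethoxycoumarin as reference; duplicates.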

[2] = Metabolic stability in human hepatocytes assessed as half life at 5 microM incubated upto 180 mins by LC/MS analysis; type: ADME, cell-based, Hepatocyte; outline: as §1
[3] = Metabolic stability in CD-1 mouse hepatocytes assessed as intrinsic clearance measured per million cells at 5 microM incubated upto 180 mins by LC/MS analysis; type: ADME, cell-based, Hepatocyte; conditions: read-out: CLH; outline: as §1
[4] = Metabolic stability in Beagle dog hepatocytes assessed as half life at 5 microM incubated upto 180 mins by LC/MS analysis; type: ADME, cell-based, Canis lupus familiaris, Hepatocyte; outline: as §1
[5] = Metabolic stability in CD-1 mouse hepatocytes assessed as half life at 5 microM incubated upto 180 mins by LC/MS analysis; type: ADME, cell-based, Hepatocyte; outline: as §1
[6] = Metabolic stability in Sprague-Dawley rat hepatocytes assessed as half life at 5 microM incubated upto 180 mins by LC/MS analysis; type: ADME, cell-based, Hepatocyte; outline: as §1
[7] = Metabolic stability in Beagle dog hepatocytes assessed as intrinsic clearance measured per million cells at 5 microM incubated upto 180 mins by LC/MS analysis; type: ADME, cell-based, Canis lupus familiaris, Hepatocyte; conditions: read-out: CLH; outline: as §1
[8] = Metabolic stability in human hepatocytes assessed as intrinsic clearance measured per million cells at 5 microM incubated upto 180 mins by LC/MS analysis; type: ADME, cell-based, Hepatocyte; conditions: read-out: CLH; outline: as §1
[9] = target: Phosphatidylinositol 4-kinase beta (Homo sapiens, UniProt Q9UBF8); assay: Binding affinity to DNA-tagged P14kbeta (unknown origin) assessed as dissociation constant by quantitative PCR analysis
Chain of Phosphatidylinositol 4-kinase beta (Q9UBF8 whole entry): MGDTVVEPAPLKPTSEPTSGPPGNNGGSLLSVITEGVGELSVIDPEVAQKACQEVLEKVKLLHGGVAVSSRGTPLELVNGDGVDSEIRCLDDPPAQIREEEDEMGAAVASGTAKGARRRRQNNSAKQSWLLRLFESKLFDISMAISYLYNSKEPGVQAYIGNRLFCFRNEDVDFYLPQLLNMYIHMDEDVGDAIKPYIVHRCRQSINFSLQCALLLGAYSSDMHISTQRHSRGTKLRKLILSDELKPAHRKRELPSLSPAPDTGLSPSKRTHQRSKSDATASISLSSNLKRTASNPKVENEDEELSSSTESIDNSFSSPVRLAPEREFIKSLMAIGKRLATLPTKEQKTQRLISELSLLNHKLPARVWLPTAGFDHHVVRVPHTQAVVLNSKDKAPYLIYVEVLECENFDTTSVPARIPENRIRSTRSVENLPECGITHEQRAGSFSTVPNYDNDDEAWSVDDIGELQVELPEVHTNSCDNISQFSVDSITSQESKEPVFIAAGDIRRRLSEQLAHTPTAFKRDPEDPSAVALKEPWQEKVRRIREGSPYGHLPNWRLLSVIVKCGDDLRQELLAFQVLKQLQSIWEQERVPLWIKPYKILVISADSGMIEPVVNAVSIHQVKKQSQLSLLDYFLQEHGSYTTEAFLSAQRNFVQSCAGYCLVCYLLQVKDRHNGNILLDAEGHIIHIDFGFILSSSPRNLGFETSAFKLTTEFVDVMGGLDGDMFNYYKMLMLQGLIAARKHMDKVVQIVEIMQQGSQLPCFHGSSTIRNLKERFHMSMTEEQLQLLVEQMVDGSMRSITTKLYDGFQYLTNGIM
Outline: (§2)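 Competition binding: DNA-tagged kinases on immobilized ligand competed with an 11-point 3-fold dilution starting at 30 µM. Bound kinase quantified by qPCR of DNA tags. Kd fitted with the Hill equation (slope −1); duplicate experiments, mean reported.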

[10] = Metabolic stability in CD-1 mouse hepatocytes assessed as parent compound remaining at 5 uM measured after 3 hrs by LC-MS analysis; type: ADME, cell-based, Hepatocyte; conditions: read-out: Stability; outline: as §1
[11] = target: T1, Serine/threonine-protein kinase mTOR (Homo sapiens, UniProt P42345); assay: Displacement of Alexa fluor 647-labeled kinase tracer 314 from N-terminal GST-fused truncated recombinant human mTOR (1360 to 2549 residues) assessed as inhibition constant by TR-FRET based Lanthascreen kinase activity assay
[12] = Toxicity in Sprague-Dawley rat assessed as increase in insulin concentration at 5 mg/kg, po measured upto 8 hrs by ELISA; type: organism-based; conditions: in vivo
Outline: (§3)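 Male SD rats dosed orally at 5 mg/kg in 20% Captisol, with vehicle controls. Plasma was taken by heart puncture at 30 min, 2, 4 and 8 h, three rats per point. Insulin was measured by rat/mouse insulin ELISA and glucose by colorimetric assay.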

cells [13] = conditions: Homo sapiens, SSK41, 72 h
[14] = target: T1, Serine/threonine-protein kinase mTOR; assay: Binding affinity to DNA-tagged mTOR (unknown origin) assessed as dissociation constant by quantitative PCR analysis; outline: as §2
[15] = target: Phosphatidylinositol 4,5-bisphosphate 3-kinase catalytic subunit beta isoform (Homo sapiens, UniProt P42338); assay: Binding affinity to DNA-tagged P13kbeta (unknown origin) assessed as dissociation constant by quantitative PCR analysis; outline: as §2
Chain of Phosphatidylinositol 4,5-bisphosphate 3-kinase catalytic subunit beta isoform (P42338 whole entry, canonical isoform): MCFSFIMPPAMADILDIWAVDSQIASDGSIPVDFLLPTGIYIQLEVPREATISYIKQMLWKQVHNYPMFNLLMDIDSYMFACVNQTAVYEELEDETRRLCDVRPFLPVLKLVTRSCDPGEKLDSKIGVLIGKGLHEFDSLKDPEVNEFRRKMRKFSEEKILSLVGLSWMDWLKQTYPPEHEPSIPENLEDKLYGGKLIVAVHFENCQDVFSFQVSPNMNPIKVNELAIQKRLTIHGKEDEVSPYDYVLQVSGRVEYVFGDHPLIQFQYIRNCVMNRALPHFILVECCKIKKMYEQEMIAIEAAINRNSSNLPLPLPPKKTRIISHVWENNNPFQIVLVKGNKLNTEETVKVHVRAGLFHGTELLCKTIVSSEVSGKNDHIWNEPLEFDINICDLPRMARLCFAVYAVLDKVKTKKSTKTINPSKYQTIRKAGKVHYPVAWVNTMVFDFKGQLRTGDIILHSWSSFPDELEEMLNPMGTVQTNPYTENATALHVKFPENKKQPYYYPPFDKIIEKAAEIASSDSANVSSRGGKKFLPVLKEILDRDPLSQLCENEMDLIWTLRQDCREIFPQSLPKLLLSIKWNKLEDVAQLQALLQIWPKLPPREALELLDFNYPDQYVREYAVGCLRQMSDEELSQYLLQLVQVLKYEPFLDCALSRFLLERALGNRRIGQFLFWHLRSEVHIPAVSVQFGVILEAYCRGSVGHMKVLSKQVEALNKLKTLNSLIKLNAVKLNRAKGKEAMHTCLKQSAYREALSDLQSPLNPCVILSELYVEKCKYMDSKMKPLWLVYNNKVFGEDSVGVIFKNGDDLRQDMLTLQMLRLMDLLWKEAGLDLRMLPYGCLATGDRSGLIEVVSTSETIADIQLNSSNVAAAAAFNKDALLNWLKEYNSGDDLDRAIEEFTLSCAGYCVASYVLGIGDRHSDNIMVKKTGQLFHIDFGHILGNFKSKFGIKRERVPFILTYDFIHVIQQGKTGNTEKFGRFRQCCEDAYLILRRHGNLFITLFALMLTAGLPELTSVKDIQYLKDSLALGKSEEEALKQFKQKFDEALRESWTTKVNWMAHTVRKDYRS

[16] = target: T2, Phosphatidylinositol 4,5-bisphosphate 3-kinase catalytic subunit alpha isoform (Homo sapiens, UniProt P42336); assay: Displacement of Alexa fluor 647-labeled kinase tracer 314 from recombinant N-terminal (His)6-tagged p110alpha (unknown origin) assessed as inhibition constant by TR-FRET based Lanthascreen kinase activity assay
T2 sequence (P42336 whole entry, canonical isoform): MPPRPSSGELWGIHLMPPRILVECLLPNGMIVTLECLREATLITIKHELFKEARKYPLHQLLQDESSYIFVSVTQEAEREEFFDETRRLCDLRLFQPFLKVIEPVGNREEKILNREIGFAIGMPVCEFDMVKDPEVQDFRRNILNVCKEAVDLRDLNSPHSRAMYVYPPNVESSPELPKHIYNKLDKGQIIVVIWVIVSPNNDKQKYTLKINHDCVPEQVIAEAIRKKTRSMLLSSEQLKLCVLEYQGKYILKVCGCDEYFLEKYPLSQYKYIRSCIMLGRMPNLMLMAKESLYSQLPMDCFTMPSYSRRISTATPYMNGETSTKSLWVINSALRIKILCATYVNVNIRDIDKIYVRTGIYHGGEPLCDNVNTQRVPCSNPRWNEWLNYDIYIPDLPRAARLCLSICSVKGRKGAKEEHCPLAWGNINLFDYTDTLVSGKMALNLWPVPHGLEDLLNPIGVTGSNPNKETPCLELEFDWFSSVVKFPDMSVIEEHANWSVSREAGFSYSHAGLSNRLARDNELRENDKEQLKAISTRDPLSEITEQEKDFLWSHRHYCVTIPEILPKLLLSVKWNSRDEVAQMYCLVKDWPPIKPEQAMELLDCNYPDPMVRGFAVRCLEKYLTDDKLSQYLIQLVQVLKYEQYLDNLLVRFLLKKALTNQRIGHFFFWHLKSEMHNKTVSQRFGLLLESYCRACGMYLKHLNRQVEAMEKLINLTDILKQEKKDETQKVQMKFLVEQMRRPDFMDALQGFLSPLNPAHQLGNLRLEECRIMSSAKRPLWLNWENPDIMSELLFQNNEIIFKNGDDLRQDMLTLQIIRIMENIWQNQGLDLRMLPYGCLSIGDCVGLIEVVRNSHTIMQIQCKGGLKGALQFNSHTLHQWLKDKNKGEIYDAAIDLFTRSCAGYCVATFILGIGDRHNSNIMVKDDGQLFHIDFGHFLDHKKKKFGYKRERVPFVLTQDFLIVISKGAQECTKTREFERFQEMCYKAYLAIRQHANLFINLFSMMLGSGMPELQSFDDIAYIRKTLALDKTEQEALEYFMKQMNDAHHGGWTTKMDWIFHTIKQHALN

[17] = target: T2, Phosphatidylinositol 4,5-bisphosphate 3-kinase catalytic subunit alpha isoform; assay: Binding affinity to DNA-tagged P13kalpha (unknown origin) assessed as dissociation constant by quantitative PCR analysis; outline: as §2
cells [18] = conditions: Homo sapiens, SK-OV-3, 1 h
CYP1A1 = target: T3, CYP1A1 (Homo sapiens, UniProt P04798); assay: Stability of compound assessed as recombinant human CYP1A1-mediated drug metabolism by measuring compound remaining at 1 uM incubated for 60 mins by LC-MS analysis; type: ADME; conditions: read-out: Stability
T3 sequence (P04798 whole entry): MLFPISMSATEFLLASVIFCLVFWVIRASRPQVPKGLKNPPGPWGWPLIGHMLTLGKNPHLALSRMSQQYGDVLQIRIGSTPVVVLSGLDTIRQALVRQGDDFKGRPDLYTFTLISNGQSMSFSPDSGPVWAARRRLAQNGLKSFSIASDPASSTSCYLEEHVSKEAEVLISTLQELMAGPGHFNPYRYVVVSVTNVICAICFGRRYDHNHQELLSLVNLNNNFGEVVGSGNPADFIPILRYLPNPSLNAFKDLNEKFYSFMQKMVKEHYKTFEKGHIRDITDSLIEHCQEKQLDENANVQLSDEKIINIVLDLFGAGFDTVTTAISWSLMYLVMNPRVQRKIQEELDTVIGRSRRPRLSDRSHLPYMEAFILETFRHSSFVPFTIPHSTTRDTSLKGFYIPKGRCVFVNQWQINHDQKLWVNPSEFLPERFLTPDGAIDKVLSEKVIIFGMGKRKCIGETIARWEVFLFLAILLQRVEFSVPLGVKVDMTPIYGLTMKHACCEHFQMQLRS
Outline: (§4)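 Recombinant human CYP1A1 or CYP1A2 Supersomes at 25 pmol/mL, with compound at 1 µM (0.25% DMSO) and an NADP+-regenerating cofactor mix, at 37 °C. Reactions stopped with ACN plus internal standard at 0 and 60 min. Controls: melatonin for CYP1A1 and phenacetin for CYP1A2, plus no-cofactor negatives. Duplicates.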

cells [19] = conditions: Homo sapiens, SK-OV-3, 1 h; remark: listed apart in the source
VL51 = assay: cells; conditions: Homo sapiens, VL51, 72 h
[20] = Metabolic stability in Sprague-Dawley rat hepatocytes assessed as parent compound remaining at 5 uM measured after 3 hrs by LC-MS analysis; type: ADME, cell-based, Hepatocyte; conditions: read-out: Stability; outline: as §1
CYP1A2 = target: T4, CYP1A2 (Homo sapiens, UniProt P05177); assay: Stability of compound assessed as recombinant human CYP1A2-mediated drug metabolism by measuring compound remaining at 1 uM incubated for 60 mins by LC-MS analysis; type: ADME; conditions: read-out: Stability; outline: as §4
T4 sequence (P05177 whole entry): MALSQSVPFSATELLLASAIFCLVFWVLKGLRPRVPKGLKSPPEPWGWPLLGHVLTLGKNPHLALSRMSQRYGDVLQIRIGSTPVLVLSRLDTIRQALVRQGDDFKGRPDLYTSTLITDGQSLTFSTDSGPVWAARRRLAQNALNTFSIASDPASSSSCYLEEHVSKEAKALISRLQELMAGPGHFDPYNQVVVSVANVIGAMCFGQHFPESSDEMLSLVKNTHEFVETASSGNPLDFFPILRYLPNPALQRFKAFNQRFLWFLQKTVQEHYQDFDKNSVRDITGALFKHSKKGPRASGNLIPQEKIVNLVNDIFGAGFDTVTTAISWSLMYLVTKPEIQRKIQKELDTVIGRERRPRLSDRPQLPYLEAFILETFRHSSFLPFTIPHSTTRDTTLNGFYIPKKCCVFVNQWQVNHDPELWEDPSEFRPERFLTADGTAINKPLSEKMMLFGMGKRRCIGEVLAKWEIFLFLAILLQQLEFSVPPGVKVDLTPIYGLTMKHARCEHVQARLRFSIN

[21] = target: T5, Phosphatidylinositol 4,5-bisphosphate 3-kinase catalytic subunit delta isoform (Homo sapiens, UniProt O00329); assay: Binding affinity to DNA-tagged P13kdelta (unknown origin) assessed as dissociation constant by quantitative PCR analysis; outline: as §2
T5 sequence (O00329 whole entry): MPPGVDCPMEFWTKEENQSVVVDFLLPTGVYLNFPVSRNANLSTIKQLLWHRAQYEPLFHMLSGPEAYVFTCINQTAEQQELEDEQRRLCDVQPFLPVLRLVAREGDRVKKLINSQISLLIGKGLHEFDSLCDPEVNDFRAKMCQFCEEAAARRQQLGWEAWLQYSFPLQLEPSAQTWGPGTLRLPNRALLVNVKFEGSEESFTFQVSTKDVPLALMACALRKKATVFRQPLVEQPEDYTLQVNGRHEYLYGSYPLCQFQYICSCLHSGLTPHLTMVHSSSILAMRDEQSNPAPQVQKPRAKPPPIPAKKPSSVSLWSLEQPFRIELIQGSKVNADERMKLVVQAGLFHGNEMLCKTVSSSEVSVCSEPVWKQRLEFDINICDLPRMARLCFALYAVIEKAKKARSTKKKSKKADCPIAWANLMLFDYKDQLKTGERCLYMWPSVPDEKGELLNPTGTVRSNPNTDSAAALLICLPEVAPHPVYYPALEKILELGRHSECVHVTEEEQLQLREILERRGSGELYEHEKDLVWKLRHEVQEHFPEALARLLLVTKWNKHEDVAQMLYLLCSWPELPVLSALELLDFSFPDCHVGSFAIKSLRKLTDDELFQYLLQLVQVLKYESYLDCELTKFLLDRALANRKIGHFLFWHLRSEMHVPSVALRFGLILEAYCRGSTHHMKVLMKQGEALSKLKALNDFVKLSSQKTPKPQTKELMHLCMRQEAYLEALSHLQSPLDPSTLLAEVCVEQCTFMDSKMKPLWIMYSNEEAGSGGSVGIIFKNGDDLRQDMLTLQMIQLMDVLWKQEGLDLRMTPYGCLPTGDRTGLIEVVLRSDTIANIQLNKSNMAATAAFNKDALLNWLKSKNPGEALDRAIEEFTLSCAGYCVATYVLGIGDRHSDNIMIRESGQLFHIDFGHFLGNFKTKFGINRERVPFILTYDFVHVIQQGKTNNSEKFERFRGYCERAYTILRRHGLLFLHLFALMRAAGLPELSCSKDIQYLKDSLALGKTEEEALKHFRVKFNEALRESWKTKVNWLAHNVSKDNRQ

[22] = AUC (0 to 8 hrs) in Sprague-Dawley rat brain at 5 mg/kg, po administered as single dose and measured after 8 hrs by LC-MS analysis; type: ADME, organism-based; set-up: time 8 hrs, dose 5 mg/kg, route po; conditions: in vivo
Outline: (§5)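 Male Sprague Dawley rats given a single oral dose of 5 mg/kg (5 mL/kg) in 20% Captisol, pH adjusted to 3. Three rats per time point (30 min, 2, 4, 8 h); heart-puncture blood into lithium-heparin, plasma separated, brain collected. Samples precipitated with acetonitrile containing diazepam internal standard, then LC-MS quantification.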

[23] = target: Phosphatidylinositol 3-kinase catalytic subunit type 3 (Homo sapiens, UniProt Q8NEB9); assay: Binding affinity to DNA-tagged VPS34 (unknown origin) assessed as dissociation constant by quantitative PCR analysis; outline: as §2
Chain of Phosphatidylinositol 3-kinase catalytic subunit type 3 (Q8NEB9 whole entry, canonical isoform): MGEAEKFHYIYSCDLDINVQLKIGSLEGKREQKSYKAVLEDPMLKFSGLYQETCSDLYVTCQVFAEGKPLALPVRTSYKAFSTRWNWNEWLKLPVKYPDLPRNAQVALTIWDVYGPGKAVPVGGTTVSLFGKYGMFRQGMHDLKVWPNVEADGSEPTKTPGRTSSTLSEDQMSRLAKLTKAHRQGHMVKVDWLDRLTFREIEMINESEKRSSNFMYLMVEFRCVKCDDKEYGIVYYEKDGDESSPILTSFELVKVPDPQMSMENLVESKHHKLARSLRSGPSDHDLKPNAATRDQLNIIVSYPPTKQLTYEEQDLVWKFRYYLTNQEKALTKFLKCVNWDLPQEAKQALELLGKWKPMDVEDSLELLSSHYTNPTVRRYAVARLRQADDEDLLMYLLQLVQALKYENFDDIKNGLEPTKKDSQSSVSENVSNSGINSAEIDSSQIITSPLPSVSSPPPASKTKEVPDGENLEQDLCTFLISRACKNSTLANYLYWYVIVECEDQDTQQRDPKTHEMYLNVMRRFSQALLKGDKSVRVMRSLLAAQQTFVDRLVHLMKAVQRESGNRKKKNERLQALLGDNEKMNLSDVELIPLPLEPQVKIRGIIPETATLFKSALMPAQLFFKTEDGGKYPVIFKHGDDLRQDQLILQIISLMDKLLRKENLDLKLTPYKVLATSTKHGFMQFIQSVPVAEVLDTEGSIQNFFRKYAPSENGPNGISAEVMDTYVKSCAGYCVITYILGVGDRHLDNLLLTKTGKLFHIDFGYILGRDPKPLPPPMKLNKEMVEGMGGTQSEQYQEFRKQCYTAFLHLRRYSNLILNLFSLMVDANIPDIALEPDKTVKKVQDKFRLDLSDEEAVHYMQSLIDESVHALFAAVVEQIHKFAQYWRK

[24] = target: Phosphatidylinositol 4,5-bisphosphate 3-kinase catalytic subunit gamma isoform (Homo sapiens, UniProt P48736); assay: Binding affinity to DNA-tagged P13kgamma (unknown origin) assessed as dissociation constant by quantitative PCR analysis; outline: as §2
Chain of Phosphatidylinositol 4,5-bisphosphate 3-kinase catalytic subunit gamma isoform (P48736 whole entry, canonical isoform): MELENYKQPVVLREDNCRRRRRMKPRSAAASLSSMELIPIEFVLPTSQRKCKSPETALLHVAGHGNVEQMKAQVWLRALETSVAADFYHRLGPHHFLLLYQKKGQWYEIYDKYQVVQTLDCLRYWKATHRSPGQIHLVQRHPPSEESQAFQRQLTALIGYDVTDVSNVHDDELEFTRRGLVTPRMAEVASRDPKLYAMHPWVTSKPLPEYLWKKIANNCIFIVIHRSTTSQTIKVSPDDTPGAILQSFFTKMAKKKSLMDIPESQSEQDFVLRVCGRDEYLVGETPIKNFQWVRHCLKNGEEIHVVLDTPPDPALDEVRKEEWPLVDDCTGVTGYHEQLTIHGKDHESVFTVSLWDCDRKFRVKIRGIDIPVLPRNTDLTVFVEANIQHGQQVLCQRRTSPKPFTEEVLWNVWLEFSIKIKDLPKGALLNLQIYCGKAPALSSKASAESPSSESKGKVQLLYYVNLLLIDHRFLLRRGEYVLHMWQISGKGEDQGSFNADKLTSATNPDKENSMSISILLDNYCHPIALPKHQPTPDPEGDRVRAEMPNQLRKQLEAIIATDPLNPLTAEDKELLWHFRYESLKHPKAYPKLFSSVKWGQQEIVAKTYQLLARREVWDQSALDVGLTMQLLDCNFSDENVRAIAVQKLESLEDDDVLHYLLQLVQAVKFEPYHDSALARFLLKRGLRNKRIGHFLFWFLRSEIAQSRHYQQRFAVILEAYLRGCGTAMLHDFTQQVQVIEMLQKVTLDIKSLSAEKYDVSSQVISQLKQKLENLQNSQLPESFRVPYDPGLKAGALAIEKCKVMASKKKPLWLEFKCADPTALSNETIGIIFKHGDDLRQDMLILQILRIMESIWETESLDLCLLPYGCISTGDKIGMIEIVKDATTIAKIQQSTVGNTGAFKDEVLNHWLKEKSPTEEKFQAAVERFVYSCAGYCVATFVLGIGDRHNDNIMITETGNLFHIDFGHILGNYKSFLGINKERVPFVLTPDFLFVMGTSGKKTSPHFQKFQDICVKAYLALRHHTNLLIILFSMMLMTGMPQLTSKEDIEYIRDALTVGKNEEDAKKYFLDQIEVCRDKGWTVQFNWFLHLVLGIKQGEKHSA

[25] = Metabolic stability in Beagle dog hepatocytes assessed as parent compound remaining at 5 uM measured after 3 hrs by LC-MS analysis; type: ADME, cell-based, Canis lupus familiaris, Hepatocyte; conditions: read-out: Stability; outline: as §1
[26] = AUC (0 to 8 hrs) in Sprague-Dawley rat plasma at 5 mg/kg, po administered as single dose and measured after 8 hrs by LC-MS analysis; type: ADME, organism-based; set-up: dose 5 mg/kg, time 8 hrs, route po; outline: as §5
[27] = Toxicity in Sprague-Dawley rat assessed as increase in glucose concentration at 5 mg/kg, po measured upto 8 hrs by glucose colorimetric assay; type: organism-based; conditions: in vivo; outline: as §3
cells [28] = conditions: Homo sapiens, Karpas-1718, 72 h
[29] = Metabolic stability in human hepatocytes assessed as parent compound remaining at 5 uM measured after 3 hrs by LC-MS analysis; type: ADME, cell-based, Hepatocyte; conditions: read-out: Stability; outline: as §1

SMILES	hepatocyte CLint at 5 µM [1] [µL/min/1e6 cells]	half-life at 5 µM [2] [min]	hepatocyte CLint at 5 µM [3] [µL/min/1e6 cells]	half-life at 5 µM [4] [min]	half-life at 5 µM [5] [min]	half-life at 5 µM [6] [min]	hepatocyte CLint at 5 µM [7] [µL/min/1e6 cells]	hepatocyte CLint at 5 µM [8] [µL/min/1e6 cells]	pKi [11]	pIC50 (cells [13])	pKi [16]	pIC50 (cells [18])	pIC50 (cells [19])	pIC50 (VL51)	pIC50 (cells [28])	also measured
CCOc1ccc2ccc(=O)oc2c1	18	39	50	18	17	47	45	22	–	–	–	–	–	–	–	–
Nc1cc(C(F)F)c(-c2nc(C3CCOCC3)nc(N3C4CCC3COC4)n2)cn1	2.99	> 180	2.11	> 180	> 180	> 180	0.42	3.56	7.66	6.43	5.95	6.77	7.07	6.51	6.93	pKd [9]: < 4.52; remaining at 3 h, 5 µM [10]: 74.5%; Activity [12]: Non-Toxic; pKd [14]: 8.30; pKd [15]: 5.19; pKd [17]: 6.38; remaining at 1 h, 1 µM (CYP1A1): 53.3%; remaining at 3 h, 5 µM [20]: 62.4%; remaining at 1 h, 1 µM (CYP1A2): 84.2%; pKd [21]: 4.81; AUC [22]: 2659 ng·h/g; pKd [23]: 5.21; pKd [24]: 5.25; remaining at 3 h, 5 µM [25]: 92.9%; AUC(0-t) at 8 h [26]: 3760 ng·h/mL; Activity [27]: Non-Toxic; remaining at 3 h, 5 µM [29]: 59.9%
Nc1cc(C(F)F)c(-c2nc(C3=CCOCC3)nc(N3C4CCC3COC4)n2)cn1	–	–	–	–	–	–	–	–	7.80	6.71	6.90	6.70	7.03	6.82	6.45	–
